Source: ChEMBL document CHEMBL1649278, “Characterization of a new metallo-beta-lactamase gene, bla(NDM-1), and a novel erythromycin esterase gene carried on a unique genetic structure in Klebsiella pneumoniae sequence type 14 from India” (2009)
≈ marks a conversion by molar mass, not a printed value.

Tests used:
Klebsiella pneumoniae [1] = experiment: Ratio of Kcat to Km for Klebsiella pneumoniae 05-560 beta-lactamase IMP1
Escherichia coli [2] = experiment: Antibacterial activity against Escherichia coli TOP10 harboring beta-lactamase NDM-1 by Etest method; format: functional
Outline: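 Fragments from BamHI, EcoRI or HindIII digests of K. pneumoniae 05-506 DNA were cloned into vector pK18 and electroporated into E. coli TOP10. Transformants were selected on LB agar with X-gal (30 μg/ml), ceftazidime (6 μg/ml) and kanamycin (25 μg/ml). Susceptibility read by Etest.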

Escherichia coli [3] = experiment: Antibacterial activity against Escherichia coli J53 by Etest method; format: functional
Escherichia coli [4] = experiment: Antibacterial activity against Escherichia coli NF-NDM-1 by Etest method; format: functional
Klebsiella pneumoniae [5] = experiment: Antibacterial activity against Klebsiella pneumoniae 05-560 by Etest method; format: functional
Escherichia coli [6] = experiment: Antibacterial activity against Escherichia coli J53 harboring beta-lactamase NDM-1 by Etest method; format: functional
Outline: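 Transconjugant of E. coli J53 recipient, mated with donor on blood agar without selection for 18 h. Selected on MacConkey agar with sodium azide (100 μg/ml) plus ceftazidime (8 μg/ml). Transfer confirmed by indole test and PCR for the MBL gene. Susceptibility read by Etest.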

Escherichia coli [7] = experiment: Antibacterial activity against Escherichia coli TOP10 by Etest method; format: functional
[8] = tested on: CC(C)(O/N=C(\C(=O)N[C@@H]1C(=O)N2C(C(=O)[O-])=C(C[n+]3ccccc3)CS[C@H]12)c1csc(N)n1)C(=O)O; experiment: (§1) Ratio of Kcat to Km for Klebsiella pneumoniae 05-560 beta-lactamase VIM2
[9] = tested on: CCN1CCN(C(=O)N[C@@H](C(=O)N[C@@H]2C(=O)N3[C@@H]2SC(C)(C)[C@@H]3C(=O)O)c2ccccc2)C(=O)C1=O; experiment: as §1
[10] = tested on: CC(=O)OCC1=C(C(=O)O)N2C(=O)[C@@H](NC(=O)Cc3cccs3)[C@H]2SC1; experiment: as §1
[11] = tested on: CO/N=C(\C(=O)N[C@@H]1C(=O)N2C(C(=O)O)=C(COC(C)=O)CS[C@H]12)c1csc(N)n1; experiment: as §1
[12] = tested on: CC1(C)S[C@@H]2[C@H](NC(=O)Cc3ccccc3)C(=O)N2[C@H]1C(=O)O; experiment: as §1
[13] = tested on: CC(C)(O/N=C(\C(=O)N[C@@H]1C(=O)N2C(C(=O)[O-])=C(C[n+]3ccccc3)CS[C@H]12)c1csc(N)n1)C(=O)O; experiment: (§2) Activity of Klebsiella pneumoniae 05-560 beta-lactamase VIM2 by spectrophotometry
[14] = tested on: CCN1CCN(C(=O)N[C@@H](C(=O)N[C@@H]2C(=O)N3[C@@H]2SC(C)(C)[C@@H]3C(=O)O)c2ccccc2)C(=O)C1=O; experiment: as §2
[15] = tested on: CC(=O)OCC1=C(C(=O)O)N2C(=O)[C@@H](NC(=O)Cc3cccs3)[C@H]2SC1; experiment: as §2
[16] = tested on: CO/N=C(\C(=O)N[C@@H]1C(=O)N2C(C(=O)O)=C(COC(C)=O)CS[C@H]12)c1csc(N)n1; experiment: as §2
[17] = tested on: CO[C@@]1(NC(=O)Cc2cccs2)C(=O)N2C(C(=O)O)=C(COC(N)=O)CS[C@@H]21; experiment: as §2
[18] = tested on: CC1(C)S[C@@H]2[C@H](NC(=O)Cc3ccccc3)C(=O)N2[C@H]1C(=O)O; experiment: as §2
Klebsiella pneumoniae [19] = experiment: Activity of Klebsiella pneumoniae 05-560 beta-lactamase IMP1 by spectrophotometry

Row | Molecule | kcat/Km (Klebsiella pneumoniae [1]) | MIC (Escherichia coli [2]) | MIC (Escherichia coli [3]) | MIC (Escherichia coli [4]) | MIC (Klebsiella pneumoniae [5]) | MIC (Escherichia coli [6]) | MIC (Escherichia coli [7]) | Km (Klebsiella pneumoniae [19]) | kcat (Klebsiella pneumoniae [19]) | other results
1 | CO[C@@]1(NC(=O)Cc2cccs2)C(=O)N2C(C(=O)O)=C(COC(N)=O)CS[C@@H]21 [CEFOXITIN] | 2e+06 M⁻¹ s⁻¹ | > 256 µg/mL | 2 µg/mL (≈ 4.68 µM) | > 256 µg/mL | > 256 µg/mL | > 256 µg/mL | 4 µg/mL (≈ 9.36 µM) | – | – | –
2 | Metallo-beta-lactamase VIM-2 (Klebsiella pneumoniae) (from UniProt Q3Y6Q3) | – | – | – | – | – | – | – | – | – | kcat/Km [8]: 900000 M⁻¹ s⁻¹; kcat/Km [9]: 450000 M⁻¹ s⁻¹; kcat/Km [10]: 1.28e+06 M⁻¹ s⁻¹; kcat/Km [11]: 860000 M⁻¹ s⁻¹; kcat/Km [12]: 1.14e+06 M⁻¹ s⁻¹; Km [13]: 98 µM; kcat [13]: 89 s⁻¹; Km [14]: 72 µM; kcat [14]: 33 s⁻¹; Km [15]: 44 µM; kcat [15]: 57 s⁻¹; Km [16]: 32 µM; Km [17]: 24 µM; kcat [17]: 3 s⁻¹; Km [18]: 49 µM; kcat [18]: 56 s⁻¹
3 | CCN1CCN(C(=O)N[C@@H](C(=O)N[C@@H]2C(=O)N3[C@@H]2SC(C)(C)[C@@H]3C(=O)O)c2ccccc2)C(=O)C1=O [PIPERACILLIN] | – | – | 1 µg/mL (≈ 1.93 µM) | > 256 µg/mL | > 256 µg/mL | > 256 µg/mL | 0.5 µg/mL (≈ 0.966 µM) | – | – | –
4 | CO/N=C(\C(=O)N[C@@H]1C(=O)N2C(C(=O)O)=C(COC(C)=O)CS[C@H]12)c1csc(N)n1 [CEFOTAXIME] | 350000 M⁻¹ s⁻¹ | > 256 µg/mL | 0.064 µg/mL (≈ 0.141 µM) | > 256 µg/mL | > 256 µg/mL | > 256 µg/mL | 0.125 µg/mL (≈ 0.274 µM) | 4 µM | 1.3 s⁻¹ | –
5 | CC1(C)S[C@@H]2[C@H](NC(=O)[C@H](N)c3ccccc3)C(=O)N2[C@H]1C(=O)O [AMPICILLIN] | 4.8e+06 M⁻¹ s⁻¹ | > 256 µg/mL | 4 µg/mL (≈ 11.4 µM) | > 256 µg/mL | > 256 µg/mL | > 256 µg/mL | 12 µg/mL (≈ 34.3 µM) | 200 µM | 950 s⁻¹ | –
6 | C[C@H]1[C@H](NC(=O)/C(=N\OC(C)(C)C(=O)O)c2csc(N)n2)C(=O)N1S(=O)(=O)O [AZTREONAM] | < 100 M⁻¹ s⁻¹ | 0.25 µg/mL (≈ 0.574 µM) | – | 24 µg/mL (≈ 55.1 µM) | > 256 µg/mL | 24 µg/mL (≈ 55.1 µM) | – | > 1000 µM | > 0.01 s⁻¹ | –
7 | C[C@@H](O)[C@H]1C(=O)N2C(C(=O)O)=C(S[C@@H]3CN[C@H](C(=O)Nc4cccc(C(=O)O)c4)C3)[C@H](C)[C@H]12 | – | 24 µg/mL (≈ 50.5 µM) | 0.5 µg/mL (≈ 1.05 µM) | > 32 µg/mL | > 256 µg/mL | > 32 µg/mL | 0.125 µg/mL (≈ 0.263 µM) | – | – | –
8 | CO/N=C(\C(=O)N[C@@H]1C(=O)N2C(C(=O)[O-])=C(C[N+]3(C)CCCC3)CS[C@H]12)c1csc(N)n1 | 660000 M⁻¹ s⁻¹ | 8 µg/mL (≈ 16.6 µM) | – | 24 µg/mL (≈ 49.9 µM) | > 256 µg/mL | 24 µg/mL (≈ 49.9 µM) | – | 11 µM | 7 s⁻¹ | –
